Bridge positions count the residues as written; N and C are the ends. Peptide text beside a SMILES is read from it.
Legend:
CD13 (aminopeptidase N) = CD13 (aminopeptidase N) (Homo sapiens, UniProt P15144); experiment: CD13 enzyme inhibition / steady-state enzyme kinetic analysis; format: biochemical; details: for inhibition model (affected Km, but not Vmax of CD13): steady-state kinetics, double reciprocal plot; for effect of glycine N-methylation of the named peptide on CD13 inhibition: methylated vs non-methylated peptide
Method in brief: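 Enzyme inhibition was run with methylated and non-methylated peptides. IC50 is the peptide concentration inhibiting 50% of activity, from independent experiments each in duplicate. For steady-state kinetics, initial velocity was measured across varied substrate and peptide amounts and plotted as V versus substrate and as double-reciprocal plots. Ki came from two independent experiments (mean ± SE).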

αvβ3 integrin = αvβ3 integrin (Homo sapiens, UniProt P05106+P06756); experiment: Integrin binding assay; details: after 16 h of incubation in 0.1 M ammonium bicarbonate pH 8.5, 37 °C; competitive ELISA
[1] = physiological solutions; cited from earlier work
CD13 = CD13 (Homo sapiens, UniProt P15144); experiment: MS analysis of peptides after incubation with CD13; format: biochemical; details: 40 min incubation with CD13, peptide 30 µM
Method in brief: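 Peptides were incubated with or without CD13 (the no-enzyme incubation served as control), then analysed by MS.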

[2] = test system: CD13+ endothelial cells (HUVEC); experiment: Binding of peptide-Qdot605 nanoparticles to cultured HUVEC; format: cell-based, human; details: peptide coupled to Qdot605 fluorescent nanoparticles, 6 nM, 2 h
Method in brief: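 The control was nanoparticles activated with sulfo-SMCC but lacking peptide. Cell-bound Qdots (red) were imaged by fluorescence microscopy at 400X, with DAPI nuclear counterstain.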

[3] = format: physicochemical; details: 37 °C, 0.1 M ammonium bicarbonate, pH 8.5, 16 or 42 h

Compound	Ki (CD13 (aminopeptidase N)) [µM]	inhibition model (affected Km, but not Vmax of CD13) (CD13 (aminopeptidase N))	binding to αvβ3 integrin after incubation (αvβ3 integrin)	effect of glycine N-methylation of the named peptide on CD13 inhibition (CD13 (aminopeptidase N))	half-life (deamidation) [1] [h]	change in molecular mass upon incubation with CD13 (peptide cleavage) (CD13)	binding to CD13+ endothelial cells (HUVEC) [2]	asparagine deamidation (change of molecular mass by MS) [3]
N=C(N)NCCC[C@@H]1NC(=O)CNC(=O)[C@H](CC(N)=O)NC(=O)[C@@H](N)CSSC[C@@H](C(=O)O)NC1=O [CNGRC, reference compound] (H-CNGRC-OH; disulfide 1-5; N-terminus and C-terminus assumed)	134 ± 28	competitive inhibition						
cyclo(CNGRGG) [N3]			could bind	reduction of inhibitory potency				
CNGRCG					3 to 5			
N=C(N)NCCC[C@@H]1NC(=O)CNC(=O)[C@H](CC(N)=O)NC(=O)CNC(=O)[C@H](CS)NC(=O)CNC1=O [N1, c[CGNGRG]] (cyclo(CGNGRG))	12.4 ± 5.4	competitive inhibition	could bind	did not impair CD13 binding		No change	could bind	complete deamidation

From PMC5624507 (Advanced functional materials, 2017)
